The array DNA melting data of Ke et al. (doi:10.1101/2024.01.08.574731)

Legend:
[1] = folding enthalpy; higher = less favourable; fluorescence melt of hairpins on a sequencing array, two-state fit; settings: sodium 0.088 M
Method in brief: (§1)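 Two-state fits, bootstrapped, provided melting temperature and folding enthalpy from Cy3 fluorescence normalised to pre-quench Cy3 and to control constructs. Library hairpins with annealed Cy3 and quencher oligos were imaged on a sequenced MiSeq flow cell in 50 mM Na-HEPES pH 8.0, 25 mM NaCl, at 2.5 °C intervals up to 60 °C. Four replicates were combined with inverse-variance weighting. A 9.35 °C upward shift was applied to fitted temperatures to match UV melts.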

[2] = melting temperature; fluorescence melt of hairpins on a sequencing array, two-state fit, raised by 9.35 °C to match UV melts; settings: sodium 0.088 M
Method in brief: as §1

Sequence | folding enthalpy [1] [kJ/mol] | Tm [2] [°C]
GATCATTAAATGATC ((((((...)))))) | -120 | 44
CGGACGGAAACGTCGCCG ((((((....)))..))) | -50.6 | 34.5
GCTGACCGAAAGGTAGC (((.(((....)))))) | -107 | 51.7
GGAAGCGAAAGCTCATCC ((((((....)))..))) | -42 | 29
GTCTATGAAAATAGAC ((((((....)))))) | -137 | 49.5
GCGCGTGGAAACACACGC (((.(((....))).))) | -143 | 57.4
GTCCCCGAAAGGGTCGAC ((((((....)))..))) | -56.9 | 35.4
GGGTTCGAAAGAAGCCC ((((((....))).))) | -101 | 55.7
GTGATACGAAAGTACCAC (((.(((....))).))) | -137 | 45.6
GTCGGGGGAAACCTCGGC (.((.((....)).)).) | -148 | 44.9
GCACGCGGAAACACGTGC (((((.(....).))))) | -214 | 57.1
GATCCCGAAAGGGTCATC ((((((....)))..))) | -50.7 | 42.8
GCCACGCGAAAGCGCCGC ((..(((....)))..)) | -36.9 | 29.1
GAAGAGGCGAAAGCCTTC (((..(((....)))))) | -36.5 | 33.2
GAATGCGGAAACGTATTC ((((.((....)).)))) | -147 | 47.6
GGTGACACGAAAGTGACC (((..(((....)))))) | -66.1 | 38.1
GATCAACGGCTTGATC ((((((....)))))) | -120 | 42.4
GCGTAAATACGC ((((....)))) | -106 | 50
GACCCCGAAAGGGCTGTC ((((((....)))..))) | -61.1 | 40.9
GACGCACGAAAGTGAGTC (((.(((....))).))) | -167 | 60
GCCCGAGGAAACCCGAGC ((.((.(....).)).)) | -71.6 | 30.8
GCGAGTGATCGC ((((....)))) | -91.4 | 54.3
GTTCTGCGAAAGCAAAAC (((.(((....))).))) | -70 | 38.4
GCTAGGCGAAAGCATTGC ((.(.((....)).).)) | -80.2 | 42.1

Sequence | folding enthalpy [1] [kJ/mol] | Tm [2] [°C]
GATCAGACGACTGATC ((((((....)))))) | -164 | 47.5
CGCGGATCTCTCCGCG ((((((....)))))) | -214 | 66.8
GAGACAGCGAAAGCTCTC (((..(((....)))))) | -39.7 | 45.5
GTTTAGGGAAACCCAAAC ((((.((....)).)))) | -103 | 33.2
GGGTCGGGAAACCGATCC ((.((((....)))).)) | -198 | 57.4
GATCGAAAAGTCGATC ((((((....)))))) | -119 | 45.9
GATCCGTGCGCGGATC ((((((....)))))) | -202 | 65
GTGCCCACGAAAGTGCAC (((..(((....)))))) | -64.9 | 44.9
GGCGTCGAAAGACAGGCC ((((((....)))..))) | -131 | 55
GATCACGGTTGTGATC ((((((....)))))) | -131 | 61
GGAGGGCGAAAGCCTTCC (((.(((....))).))) | -104 | 61.9
GACAACGCGAAAGCGGTC (((..(((....)))))) | -57.2 | 44.9
GCCCGGCGAAAGCACGGC (((..((....))..))) | -55.8 | 57.1
GATGAACGAAAGTTTATC (((.(((....))).))) | -123 | 44.6
GTGTGCGAAAGCAGCAC ((((((....))).))) | -84.2 | 52.5
GTATGGTCGAAAGACTAC (((..(((....)))))) | -64.7 | 27.9
GTGGGACGAAAGTCACAC (((.(((....))).))) | -124 | 68.9
GTGGTCGAAAGACGGCAC ((((((....)))..))) | -70.4 | 38.5
CTAACGAAAGTTAG (((((....))))) | -99.8 | 49.4
GCTTAGCGAAAGCAATGC ((.(.((....)).).)) | -48.9 | 31.9
GCTGACCGAAAGGTTAGC (((.(((....))).))) | -141 | 58.9
GGGTTCGAAAGAAATCCC ((((((....)))..))) | -89.2 | 33.6
GCCAGGCGAAAGCGAGGC (((..((....))..))) | -88.4 | 59.4
GCCGACGAAAGTCAAGGC ((((((....)))..))) | -130 | 55.1

Sequence | folding enthalpy [1] [kJ/mol] | Tm [2] [°C]
GGTATACCGAAAGGTACC (((..(((....)))))) | -53.4 | 36.4
GCATGACCGAAAGGTTGC (((..(((....)))))) | -77.9 | 41.5
ACATTGAAAAATGT (((((....))))) | -56.2 | 32.9
GTCACCGCGAAAGCGGAC (((..(((....)))))) | -24.8 | 26.5
GATCGCACCCGCGATC ((((((....)))))) | -163 | 67.6
GCGACGCGAAAGCTTAGC ((.(.((....)).).)) | -104 | 48.9
GACCCCGAAAGGGATGTC ((((((....)))..))) | -65.3 | 41.2
GCAAAGCGAAAGCTGGGC ((..(((....)))..)) | -79.2 | 55.6
GGAATTGGAAACAATCCC ((.((((....)))).)) | -84.1 | 35.6
GCATCGACGAAAGTCTGC (((..(((....)))))) | -65.9 | 33.6
GAGCCCGGAAACGGACTC (((.(((....))).))) | -139 | 52.4
GGTGTCGAAAGACGCACC ((((((....)))..))) | -56.8 | 42.4
GATCAGCGCTCTGATC ((((((....)))))) | -142 | 50.4
GCGTACGAAAGTATTCGC ((((((....)))..))) | -107 | 40.7
GCCAAGCGAAAGCGTCGC ((.(.((....)).).)) | -53.8 | 45.5
CGACTCGGAAACGATTCG (((.(((....))).))) | -171 | 42.5
GCGACGACTCGC ((((....)))) | -71 | 45.8
GCAAGGCGAAAGCCTGC (((.(((....)))))) | -83 | 66.5
GATCATCTGTATGATC ((((((....)))))) | -152 | 47.1
GCGCTCGAAAGAGATCGC ((((((....)))..))) | -103 | 45.8
GACGAGCCGAAAGGCGTC (((..(((....)))))) | -35.7 | 42.3
GCACTCGAAAGAGAGTGC ((((((....)))..))) | -162 | 59.9
GCGGAAGCCCGC ((((....)))) | -58.4 | 57.3
GTGGTCGAAAGACCGCAC ((((((....)))..))) | -48.5 | 55.6

Sequence | folding enthalpy [1] [kJ/mol] | Tm [2] [°C]
GACTGCGAAAGCAATGTC ((((((....)))..))) | -62.4 | 44.3
GATCCACATGTGGATC ((((((....)))))) | -172 | 62.1
GCAAGTGGAAACATTTGC ((((.((....)).)))) | -125 | 45.9
GTATCCGGAAACGGATGC (.(((((....))))).) | -119 | 53
GCCACGCGAAAGCCCGGC (((..((....))..))) | -77.6 | 43.7
GGACAGTCGAAAGACTCC (((..(((....)))))) | -53.6 | 31
GCGATCTTCGC ((((...)))) | -81.2 | 51.9
GATCTTACGGAAGATC ((((((....)))))) | -122 | 44.1
GTGACCGGAAACAGTCAC (((((.(....).))))) | -134 | 45.2
GCAATGGCGAAAGCCTGC (((..(((....)))))) | -59 | 50.5
GACTCCGAAAGGATGGTC ((((((....)))..))) | -91 | 39.4
GATCAGTCCCTGATC ((((((...)))))) | -195 | 50.3
GCGATAGATCGC ((((....)))) | -90.7 | 49.7
GCACCGTCGAAAGACTGC (((..(((....)))))) | -74.2 | 35.9
GCGTATCGAAAGATTCGC (((.(((....))).))) | -179 | 53.9
GATCTTATGGAAGATC ((((((....)))))) | -122 | 40.5
GCCCGCCCGAAAGGGGGC (((..(((....)))))) | -55.2 | 60.2
GAACCTGAAAAGGTTC ((((((....)))))) | -133 | 60.6
CGATGCCGGAAACGGTCG (((..(((....)))))) | -42 | 32.7
GATGTTGGAAACAACGTC ((.((((....)))).)) | -110 | 49
GTCAACGAAAGTTCCGAC ((((((....)))..))) | -40.8 | 20.9
